{"source": "paper PMC9290342", "about": "(Clinical Pharmacology in Drug Development, 2021)", "key": {"[1]": {"type": "in vivo, human", "settings": "for tmax, total methylprednisolone: median (minimum‐maximum)", "summary_of_the_method": "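Oral methylprednisolone tablets were given to healthy in-clinic volunteers, with serial whole-blood sampling over 24 h after dosing on study days 1 and 4. Plasma total methylprednisolone was quantified by validated LC–MS/MS. The PK population comprised subjects with at least 4 consecutive quantifiable concentrations. Parameters were summarized descriptively.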"}, "[2]": {"experiment": "Safety: adverse events, examinations, laboratory tests", "type": "in vivo, human", "settings": "n = 16 subjects per study drug group", "summary_of_the_method": "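The safety population comprised every subject given ≥1 dose. Assessments throughout the study covered AEs, TEAEs (events after the first dose through study completion), serious TEAEs, physical examinations, vital signs, 12‑lead ECGs and clinical laboratory tests. Results were summarized descriptively.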"}, "[3]": {"experiment": "Plasma pharmacokinetics of free methylprednisolone after oral methylprednisolone", "type": "in vivo, human", "settings": "oral 32 mg daily; for tmax, free methylprednisolone: median (minimum‐maximum)"}, "[4]": {"test_system": "steroidogenic concentration (CSG = 5 × ConcMPD + ConcCortisol)", "experiment": "Steroidogenic exposure", "type": "in vivo, human", "settings": "oral methylprednisolone 32 mg daily", "summary_of_the_method": "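After oral methylprednisolone on days 1 and 4, plasma total and free methylprednisolone were measured over 24 h by LC–MS/MS, alongside serum total and plasma free cortisol. Steroidogenic concentration was CSG = 5 × methylprednisolone concentration + cortisol concentration. AUEC24SG was derived noncompartmentally from actual sampling times, in subjects belonging to both the PK and PD populations.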"}, "[5]": {"settings": "every 1 mg of methylprednisolone is equivalent to 5 mg of cortisol; cited from earlier work"}, "[6]": {"settings": "oral 32 mg daily, plasma, day 1, mean (SD), n = 16"}, "[7]": {"settings": "oral 32 mg daily, plasma, day 4, mean (SD), n = 14"}, "[8]": {"settings": "plasma, day 1, mean (SD), n = 16"}}, "note": "Like-named read-outs stand apart in the source and are kept apart here."}
{"smiles": "C[C@H]1C[C@@H]2[C@H]([C@@H](O)C[C@@]3(C)[C@H]2CC[C@]3(O)C(=O)CO)[C@@]2(C)C=CC(=O)C=C12", "note": "[Methylprednisolone, methylprednisolone]", "values": [{"measurement": "RAUC0‐24 (accumulation ratio), total methylprednisolone", "setting": "[1]; oral 32 mg daily, AUC0-24 on day 4 divided by AUC0-24 on day 1, mean", "result": 0.9}, {"measurement": "time of mean peak plasma total methylprednisolone concentration (mean profile)", "setting": "[1]; oral 32 mg daily, after oral dosing", "result": "around 2 hours"}, {"measurement": "AUC0‐inf, total methylprednisolone", "setting": "[1]; [6]", "result": "n = 16 1030 (380) ng • h/mL"}, {"measurement": "AUC0‐last, total methylprednisolone", "setting": "[1]; [6]", "result": "n = 16 1020 (381) ng • h/mL"}, {"measurement": "t½, total methylprednisolone", "setting": "[1]; [6]", "result": "n = 16 2.2 (0.6) h"}, {"measurement": "t½, total methylprednisolone", "setting": "[1]; oral 32 mg daily, plasma, day 1, mean (SD), n = 16, listed as methylprednisolone", "result": 2.2, "unit": "h"}, {"measurement": "tmax, total methylprednisolone", "setting": "[1]; oral 32 mg daily, plasma, day 1, n = 16", "result": "n = 16 2.0 (2.0‐4.0) h"}, {"measurement": "AUC0‐last, total methylprednisolone", "setting": "[1]; [7]", "result": "n = 14 919 (297) ng • h/mL"}, {"measurement": "t½, total methylprednisolone", "setting": "[1]; [7]", "result": "n = 14 2.4 (0.7) h"}, {"measurement": "t½, total methylprednisolone", "setting": "[1]; oral 32 mg daily, plasma, day 4, mean (SD), n = 14, listed as methylprednisolone", "result": 2.4, "unit": "h"}, {"measurement": "tmax, total methylprednisolone", "setting": "[1]; oral 32 mg daily, plasma, day 4, n = 14", "result": "n = 14 2.0 (1.0‐4.0) h"}, {"measurement": "Cmax, total methylprednisolone", "setting": "[1]; oral methylprednisolone 32 mg daily, plasma, LC-MS/MS, day 4, mean (SD), n = 14", "result": "n = 14 188.0 (40.0) ng/mL"}, {"measurement": "Any TESAE", "setting": "[2]", "result": "0 n (%)"}, {"measurement": "Subjects with any TEAE", "setting": "[2]", "result": "10 (62.5) n (%)"}, {"measurement": "TEAE: Contusion", "setting": "[2]", "result": "1 (6.3) n (%)"}, {"measurement": "TEAE: Dysuria", "setting": "[2]", "result": "0 n (%)"}, {"measurement": "TEAE: Headache", "setting": "[2]", "result": "2 (12.5) n (%)"}, {"measurement": "TEAE: Heart palpitations", "setting": "[2]", "result": "2 (12.5) n (%)"}, {"measurement": "TEAE: Injection site reaction", "setting": "[2]", "result": "0 n (%)"}, {"measurement": "TEAE: Insomnia", "setting": "[2]", "result": "0 n (%)"}, {"measurement": "TEAE: Somnolence", "setting": "[2]", "result": "0 n (%)"}, {"measurement": "TESAE: Pulmonary embolism", "setting": "[2]", "result": "0 n (%)"}, {"measurement": "AEs", "setting": "[2]; number of adverse events", "result": 17, "unit": "n"}, {"measurement": "time of mean peak plasma free methylprednisolone concentration (mean profile)", "setting": "[3]; after oral dosing", "result": 2, "unit": "h"}, {"measurement": "Cmax, free methylprednisolone", "setting": "[3]; plasma, LC-MS/MS, day 4, mean (SD), n = 15", "result": "n = 15 21.9 (5.4) ng/mL"}, {"measurement": "AUC0‐inf, free methylprednisolone", "setting": "[3]; [8]", "result": "n = 16 106 (36) ng • h/mL"}, {"measurement": "AUC0‐last, free methylprednisolone", "setting": "[3]; [8]", "result": "n = 16 104.0 (35.2) ng • h/mL"}, {"measurement": "t½, free methylprednisolone", "setting": "[3]; [8]", "result": "n = 16 1.9 (0.5) h"}, {"measurement": "t½, free methylprednisolone", "setting": "[3]; plasma, day 1, mean (SD), n = 16, listed as methylprednisolone", "result": 1.9, "unit": "h"}, {"measurement": "tmax, free methylprednisolone", "setting": "[3]; plasma, day 1, n = 16", "result": "n = 16 2.0 (1.0‐4.0) h"}, {"measurement": "t½, free methylprednisolone", "setting": "[3]; plasma, day 4, mean (SD), n = 13", "result": "n = 13 2.0 (0.5) h"}, {"measurement": "t½, free methylprednisolone", "setting": "[3]; plasma, day 4, mean (SD), n = 13, listed as methylprednisolone", "result": 2.0, "unit": "h"}, {"measurement": "AUC0‐last, free methylprednisolone", "setting": "[3]; plasma, day 4, mean (SD), n = 15", "result": "n = 15 89.5 (27.3) ng • h/mL"}, {"measurement": "tmax, free methylprednisolone", "setting": "[3]; plasma, day 4, n = 15", "result": "n = 15 2.0 (1.0‐4.0) h"}, {"measurement": "plasma total AUEC24SG", "setting": "[4]; day 1, mean (SD 1770.0)", "result": 6480.0, "unit": "ng·h/mL"}, {"measurement": "plasma free AUEC24SG", "setting": "[4]; day 4, mean (SD 136.0)", "result": 492.0, "unit": "ng·h/mL"}, {"measurement": "plasma total AUEC24SG", "setting": "[4]; day 4, mean (SD 1330.0)", "result": 5440.0, "unit": "ng·h/mL"}, {"measurement": "potency relative to cortisol (times more potent)", "setting": "[5]", "result": 5, "unit": "times"}]}
